From PubChem
A selection: hits, their analogues and other compounds. The true share with any hit is near 3.5%.
MrgX1 agonist = activates human MrgX1 receptor signaling | MrgX1-HEK293 cells, Fluo-4 calcium fluorescence, agonist mode; hits give high values | B-score at 10 µM | 0.44% of 310,000 active;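 active = calcium response B-score plate-corrected fluorescence ratio at least 3 library SD, with starting fluorescence B-score inside 5 SD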
Target sequence (Q96LB2 whole entry, looked up): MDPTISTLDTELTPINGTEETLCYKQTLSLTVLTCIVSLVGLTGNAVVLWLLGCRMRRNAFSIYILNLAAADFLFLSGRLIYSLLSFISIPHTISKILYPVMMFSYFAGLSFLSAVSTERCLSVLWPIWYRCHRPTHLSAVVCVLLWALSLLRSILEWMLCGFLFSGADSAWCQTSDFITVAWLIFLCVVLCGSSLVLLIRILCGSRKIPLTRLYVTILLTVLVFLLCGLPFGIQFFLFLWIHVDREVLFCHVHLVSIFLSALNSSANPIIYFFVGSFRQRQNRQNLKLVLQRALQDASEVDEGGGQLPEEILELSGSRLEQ
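times = overnight plating, then 30 min 37 °C plus 30 min room-temperature dye loading | assay system = stable human MrgX1 HEK293 cell line | input = fifteen thousand cells per well | signal = kinetic calcium dye fluorescence, Fluo-4 NW | dosing = compound delivered in addition one of three | read-out = B-scored fluorescence response ratio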
RGS4 act = potentiators or activators of RGS4; B-score at 10 µM; HEK293 M3R/inducible RGS4, carbachol calcium flux Fluo4; hits give low values; 0.92% of 310,000 active;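 active = B-score of the integrated calcium signal more than 4 SD below the library mean, with starting fluorescence not abnormally high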;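 note: negative B-score means reduced calcium response which marks RGS4 activation or potentiation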
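Material: Inducible-RGS4 HEK293 cells carrying M3 receptor; also added: carbachol at ECmax as muscarinic agonist stimulus; incubation: compound preincubation 20 min at room temperature before agonist; signal: Fluo4-AM (2 µM) calcium-flux fluorescence, kinetic read; measure: integrated calcium ratio converted to B score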
RGS4 block = inhibitors of human RGS4 | 0.45% of 310,000 active | HEK293 M3R/RGS4 inducible, Fluo-4 calcium flux; hits give high values; triggered by carbachol at its EC20 | P49798 | B-score at 10 µM | AID 463165;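 active = B-score, a plate-corrected calcium signal, over three deviations above library mean, with baseline fluorescence within five deviations of library mean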;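 note: RGS4 expression induced by doxycycline in cells with stable M3 receptor; B-score is computed from the integrated fluorescence ratio over baseline after carbachol; higher B-score means a larger calcium signal and so more RGS4 inhibition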
Target sequence (P49798 whole entry, looked up): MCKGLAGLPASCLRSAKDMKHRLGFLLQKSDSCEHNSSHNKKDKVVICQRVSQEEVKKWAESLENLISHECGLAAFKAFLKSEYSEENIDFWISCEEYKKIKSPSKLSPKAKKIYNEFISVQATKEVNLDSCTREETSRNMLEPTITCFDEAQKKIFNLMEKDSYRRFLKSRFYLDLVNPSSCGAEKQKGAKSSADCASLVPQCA
MrgX1 antag = antagonists of human MrgX1 receptor; 1.3% of 310,000 active; Q96LB2; MRGX1-HEK293 calcium flux, Fluo-4, BAM8-22 antagonism; hits give low values; B-score at 10 µM; AID 588676;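 active = calcium-response B-score plate-corrected more than 3 library SD below zero, starting fluorescence within 5 deviations, no agonist response on first addition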;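 note: peak minus trough fluorescence over baseline after final BAM8-22 challenge near maximal dose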
MrgX1 allo act = allosterically activates human MrgX1 receptor signaling; B-score at 10 µM; MrgX1-HEK293, Fluo-4 calcium flux, FDSS; hits give high values; 0.63% of 310,000 active;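 active = plate-corrected calcium response at least 3 library SD above typical, normal starting fluorescence, not activating the receptor alone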;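 note: compound read alongside a low EC10 to EC30 dose of BAM8-22 agonist; peak minus trough fluorescence over baseline measured at the second addition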
* marks the source's active call; other numbers are inactive results; i = inactive; / = not tested or not shown.

SMILES	MrgX1 agonist	RGS4 act	RGS4 block	MrgX1 antag	MrgX1 allo act
Cc1ccc2c(C(=O)CCl)c(C)[nH]c2c1	i	i	i	i	8.2*
O=C(COC(=O)/C=C/c1ccccc1)NCc1ccccc1Cl	i	i	i	i	i
CCCNC(=O)OC[C@H]1O[C@H](CCO/N=C(\C)CCN2CCc3nc(-c4ccccc4)c(-c4ccccc4)cc3C2)C=C[C@@H]1Oc1ccc(OC)cc1	i	-8.1*	i	i	i
NCCCC[C@@H](C(=O)N1CCNCC1)n1cc([C@@H](N)CC(N)=O)nn1	i	/	/	i	i
Cc1cccc(-c2n[nH]c(=S)n2/N=C/c2ccc(C)o2)c1	i	i	i	i	i
Cc1cc(C)nc(SCC(=O)c2ccc([N+](=O)[O-])cc2)n1	i	i	i	-6.1*	i
N/C(=N\OC(=O)c1cccs1)C1(c2ccc(Cl)cc2Cl)CC1	i	i	i	i	14*
C=CCN=c1scc(-c2ccc(F)cc2)n1/N=C/c1ccccn1	i	i	i	i	i
O=c1c2ccccc2nc(CSc2nnnn2-c2ccccc2)n1-c1ccccc1Cl	i	i	i	i	i
CC(COc1ccc(/C=C/c2ccccc2)cc1)[N+](C)(C)C (stereo unspecified)	i	/	/	i	i
CC(CN1CCCCC1)OC(=O)c1ccc2c(c1)OCO2 (stereo unspecified)	i	i	i	i	i
C=CCn1c2ccccc2c2nnc(SCCN3CCCCC3)nc21	i	-7.3*	i	i	i
Cc1ccc(S(=O)(=O)Nn2c(O)c(C=C3N=c4ccccc4=N3)sc2=S)cc1	i	i	i	-5.3*	i
CCCOc1ccc(C2NC(=S)NC(C)=C2C(=O)c2ccccc2)cc1OC (stereo unspecified)	i	i	i	i	i
Cc1ccc(CNC(=O)CNC(=O)c2ccco2)cc1	i	i	i	i	i
Cc1ccc(NC(=O)C2CCCN(S(=O)(=O)c3ccc4[nH]c(=O)ccc4c3)C2)cc1C (stereo unspecified)	i	i	i	i	i
O=C(O)C1CCN(S(=O)(=O)/C=C/c2ccccc2)CC1	i	i	i	i	i
O=C(Cc1c(F)c(F)c(F)c(F)c1F)Nc1nc(-c2ccccc2)cs1	i	-7.1*	i	i	i
CCn1c(SCC(=O)Nc2cccc(OC)c2)nc2c(c1=O)SCC2	i	i	i	i	i
CCNc1c(C(=O)O)ccc2c1C(=O)c1ccccc1C2=O	i	i	i	i	i
Cc1ncsc1C(=O)N1CCCC(CNS(=O)(=O)c2cccs2)C1 (stereo unspecified)	i	i	i	i	i
CS(=O)(=O)N(CCC#N)Cc1ccc(/C=C2\C(=O)Nc3ccccc32)o1	i	i	i	i	i
O=C(NCCCN1CCN(Cc2ccccc2)CC1)c1nnc(Cc2c(F)cccc2Cl)o1	i	i	i	-4.7*	i
CCOC(=O)C1CCCN(C2=NC(=O)/C(=C/c3ccc(O)c(OCC)c3)S2)C1 (stereo unspecified)	i	i	i	-4.5*	i
Nc1c(C(=O)OCC2CCCO2)c2nc3ccccc3nc2n1C1CCCC1 (stereo unspecified)	i	i	i	i	i
SMILES	MrgX1 agonist	RGS4 act	RGS4 block	MrgX1 antag	MrgX1 allo act
CCCCCCCCCC[n+]1cccc2c3ccccc3ccc21	/	-10*	i	/	/
CCCOc1ccc(C(=O)NNC(=S)NC(=O)c2cc(-c3ccc(Cl)cc3)nc3ccccc23)cc1	i	-9*	i	i	i
Cc1nc(C2CCC3C4CCC5=CC(=O)CC[C@]5(C)C4CC[C@]23C)cs1 (stereo partly specified)	i	-10*	i	i	i
Cc1ccccc1NC(=O)C[n+]1cc(-c2ccccc2)n2c1CCC2	i	i	i	i	i
COC(=O)c1ccccc1NC(=O)CN1CCCCCC1	i	i	i	i	i
O=C1c2ccccc2CN1C(CO)Cc1ccccc1 (stereo unspecified)	i	i	i	i	i
COc1ccc([C@@H]2[C@@H](C(=O)C(C)(C)C)N3N=Cc4ccccc4[C@@H]3C23C(=O)OC(C)(C)OC3=O)cc1OC	i	-7.2*	i	i	i
O=C(Nc1ccccc1)C1=C[C@H](c2ccccc2)C[C@H](OCc2ccc(CO)cc2)O1	i	i	i	i	7.3*
COc1ccc(S(=O)(=O)n2nc(OC(=O)c3ccccc3)cc2N)cc1	i	i	i	i	i
Nc1c(S(=O)(=O)c2cccc(Cl)c2)c2nc3ccccc3nc2n1/N=C/c1ccc(O)c(O)c1	i	i	16*	i	i
N/C(=N\OC(=O)c1cccnc1)c1ccccc1Cl	i	i	i	i	i
O=C(O)/C=C/C(=O)NCc1ccccn1	i	i	i	-6.7*	i
Clc1cccc(CNc2nc(-c3cccnc3)nc3ccccc23)c1	/	-9.2*	i	/	/
CC1CCCCN1CC(=O)Nc1ccc2c(c1)OC(F)(F)O2 (stereo unspecified)	i	i	i	i	i
Cc1ccc2nc(-c3ccccc3)cc(C(=O)N3CCN(c4ccccc4O)CC3)c2c1	i	-8.6*	i	i	i
CCOc1cc(/C=C2\SC(=S)N(NC(=O)c3cccnc3)C2=O)ccc1O	i	i	i	-5.9*	i
O=C(/C=C/c1ccoc1)c1ccccc1O	i	i	i	i	i
Cc1cc(-n2c(C)c3c(C)nnc(C)c3c2C)ccc1N	i	i	i	i	i
COC(=O)c1c(NC(=O)COC(=O)c2ccc(Cl)cc2[N+](=O)[O-])sc2c1CCCCC2	i	i	i	i	i
CN1/C(=C/C=C(/C#N)C(N)=O)C(C)(C)c2ccccc21	33*	i	i	i	i
CC(C)CNC(=S)N(CCO)Cc1cc2cc3c(cc2[nH]c1=O)OCO3	i	i	i	i	i
COC(=O)c1ccc(/C=N/OCC(=O)NCc2ccc(F)cc2)cc1	i	i	i	-5.4*	i
O=C(Nc1ccccc1C(F)(F)F)N1CCN(C(c2ccccc2)c2ccccc2)CC1	i	i	i	-7.1*	i
